Reference: ChEMBL document CHEMBL4665829, “Synthesis, Structure-Activity Relationship, and Antimalarial Efficacy of 6-Chloro-2-arylvinylquinolines” (J Med Chem, 2020)
Active and inactive are the calls of the source. The calls are words filed in the database; no cut-off is given here.

test system: not listed separately; experiment: Drug level in mouse liver microsomes treated with N1-(6-chloro-2-(4-fluorostyryl)quinolin-4-yl)-N2,N2-dimethylethane-1,2-diamine measured up to 60 mins by LC-MS analysis; type: ADME, Microsome; conditions: 1 h
Procedure, shortened: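 Microsomal incubations: mouse liver microsomes at 0.5 mg/mL, 1 μM compound, pH 7.4 phosphate, 37 °C, NADPH-regenerating system. The metabolite mixture was analysed by LC–MS after 15, 30 and 60 min.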

Row | Drug uptake | SMILES
1 | Active | NCCNc1cc(/C=C/c2ccc(F)cc2)nc2ccc(Cl)cc12
2 | Active | CNCCNc1cc(/C=C/c2ccc(F)cc2)nc2ccc(Cl)cc12

test system: Plasmodium falciparum; experiment: Antiplasmodial activity against late trophozoite synchronized chloroquine-resistant Plasmodium falciparum Dd2 reduction in microbial growth at 5 times of EC50 after 12 hrs by Giemsa staining-based microscopic analysis; type: functional, organism-based; conditions: not given
Procedure, shortened: (§1)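 Dd2 cultures tightly synchronized by magnetic separation and sorbitol were dosed at 5 × EC50 at 6, 18, 30 or 42 h post-invasion. Controls: DHA 50 nM, atovaquone 6.6 nM, DMSO 0.1%. Sampled every 12 h for Giemsa thin smears and for flow cytometry: glutaraldehyde/paraformaldehyde fixation, Triton permeabilization, RNAse, 500 nM YOYO-1, 500,000 events/sample. Three independent biological replicates.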

Row | SMILES | Activity
3 | CN1CCN(CCNc2cc(/C=C/c3ccc(F)cc3)nc3ccc(Cl)cc23)CC1 | Active

test system: Plasmodium falciparum; experiment: Antiplasmodial activity against synchronous gametocyte late stage of Plasmodium falciparum 3D7 harboring luc7 incubated for 72 hrs by ONE-Glo luciferase assay; type: functional, organism-based; conditions: 3D7, 72 h
Procedure, shortened: (§2)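 Gametocytes of P. falciparum 3D7 luc7 induced by nutrient starvation, cultured in heparin medium to remove asexual stages, Percoll-purified as early (II–III) or late (IV–V) stage. 50,000 gametocytes/well exposed 72 h to a 19-point gradient, 0.038 nM–10 μM. ONE-Glo luciferase read after 5 min. EC50 by nonlinear curve fit; three experiments.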

Row | SMILES | EC50
4 | CN1CCN(CCNc2cc(/C=C/c3ccc(F)cc3)nc3ccc(Cl)cc23)CC1 | 2500 nM
5 | C[C@H]1[C@@H](O)O[C@@H]2O[C@@]3(C)CC[C@H]4[C@H](C)CC[C@@H]1[C@@]24OO3 [ARTENIMOL] | 37.4 nM
6 | CN(C)c1ccc2nc3ccc(N(C)C)cc3[s+]c2c1 [METHYLENE BLUE ANHYDROUS] | 107 nM

test system: not listed separately; experiment: Intrinsic clearance in mouse liver microsomes assessed as parent compound at 1 uM after 60 mins in presence of NADPH by LC-MS analysis; type: ADME, Microsome; conditions: not given
Procedure, shortened: (§3)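 Mouse liver microsomes (0.5 mg/mL final protein) in 0.1 M phosphate, pH 7.4, with compound at 1 μM, 37 °C with shaking. Aliquots were quenched in cold acetonitrile and centrifuged; LC–MS gave parent peak area at 60 min relative to 0 min.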

Row | SMILES | CLH
7 | CN1CCN(CCNc2cc(/C=C/c3ccc(F)cc3)nc3ccc(Cl)cc23)CC1 | 23 µL/min/mg

test system: Plasmodium falciparum; experiment: Antiplasmodial activity against chloroquine-sensitive Plasmodium falciparum 3D7 infected in human erythrocytes assessed as reduction in microbial growth after 72 hrs by SYBR green I staining based fluorescence assay; type: functional, organism-based; conditions: 3D7, Erythrocyte
Procedure, shortened: (§4)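 SYBR Green I assay: twofold serial dilutions on P. falciparum cultures at 1% parasitemia, 1% hematocrit, 37 °C, 5% CO₂, 72 h, max 0.1% DMSO. DMSO and CQ as growth and inhibition controls. Plates frozen at −80 °C, thawed, lysed in Tris/saponin/EDTA/Triton buffer with 0.01% SYBR Green I, 1 h dark at room temperature. Fluorescence read at 485 ex/530 em. EC50 by nonlinear dose–response fit.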

Row | SMILES | EC50
8 | CN1CCN(CCNc2cc(/C=C/c3ccc(F)cc3)nc3ccc(Cl)cc23)CC1 | 15.7 nM

test system: Plasmodium falciparum; experiment: Antiplasmodial activity against synchronized chloroquine-resistant Plasmodium falciparum Dd2 reduction in microbial growth at 50 nM treated with compound at 42 hrs post infection measured after 12 hrs by YOYO-1 staining-based flow cytometric analysis; type: functional, organism-based; conditions: not given; procedure, shortened: as §1

Row | SMILES | Activity
9 | C[C@H]1[C@@H](O)O[C@@H]2O[C@@]3(C)CC[C@H]4[C@H](C)CC[C@@H]1[C@@]24OO3 [ARTENIMOL] | Active

test system: not listed separately; experiment: Stability of compound in mouse liver microsomes assessed as parent compound remaining at 1 uM after 60 mins in presence of NADPH by LC-MS analysis; type: ADME, Microsome; conditions: 1 h; procedure, shortened: as §3

Row | SMILES | Stabilty
10 | CN1CCN(CCNc2cc(/C=C/c3ccc(F)cc3)nc3ccc(Cl)cc23)CC1 | 50.2%

test system: not listed separately; experiment: Resistant index, ratio of EC50 for antiplasmodial activity against chloroquine-resistant Plasmodium falciparum Dd2 to antiplasmodial activity against chloroquine-sensitive Plasmodium falciparum 3D7; type: functional; conditions: not given

Row | SMILES | Ratio EC50
11 | CN1CCN(CCNc2cc(/C=C/c3ccc(F)cc3)nc3ccc(Cl)cc23)CC1 | 1

test system: Plasmodium falciparum; experiment: Antiplasmodial activity against late trophozoite synchronized chloroquine-resistant Plasmodium falciparum Dd2 reduction in microbial growth at 5 times of EC50 after 12 hrs by YOYO-1 staining-based flow cytometric analysis; type: functional, organism-based; conditions: not given; procedure, shortened: as §1

Row | SMILES | Activity
12 | CN1CCN(CCNc2cc(/C=C/c3ccc(F)cc3)nc3ccc(Cl)cc23)CC1 | Active

test system: Plasmodium falciparum; experiment: Parasiticidal activity against chloroquine-resistant Plasmodium falciparum Dd2 infected in RBC assessed as reduction in parasitemia at 50 nM incubated for 6 to 48 hrs followed by compound washout and then incubated for 96 hrs by Giemsa staining based microscopic analysis; type: functional, organism-based; conditions: time hrs 6-48
Procedure, shortened: (§5)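 Controls: 0.15% DMSO, DHA 50 nM, atovaquone 6.6 nM. Drug removed by three RPMI washes, then parasitemia followed daily for 96 h by Giemsa thin smears. Three independent biological replicates.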

Row | SMILES | Activity
13 | C[C@H]1[C@@H](O)O[C@@H]2O[C@@]3(C)CC[C@H]4[C@H](C)CC[C@@H]1[C@@]24OO3 [ARTENIMOL] | Active

test system: Plasmodium falciparum; experiment: Antiplasmodial activity against synchronous gametocyte early stage of Plasmodium falciparum 3D7 harboring luc7 incubated for 72 hrs by ONE-Glo luciferase assay; type: functional, organism-based; conditions: 3D7, 72 h; procedure, shortened: as §2

Row | SMILES | EC50
14 | CN1CCN(CCNc2cc(/C=C/c3ccc(F)cc3)nc3ccc(Cl)cc23)CC1 | 910 nM
15 | C[C@H]1[C@@H](O)O[C@@H]2O[C@@]3(C)CC[C@H]4[C@H](C)CC[C@@H]1[C@@]24OO3 [ARTENIMOL] | 17.4 nM
16 | CN(C)c1ccc2nc3ccc(N(C)C)cc3[s+]c2c1 [METHYLENE BLUE ANHYDROUS] | 74.7 nM

test system: HepG2; experiment: Cytotoxicity against human HepG2 cells assessed as reduction in cell viability after 48 hrs by MTS assay; type: cell-based; conditions: HepG2, 48 h
Procedure, shortened: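 HepG2 cells were seeded at 2250 per well and grown 24 h at 37 °C, 5% CO₂. Serial dilutions starting at 25 μM were added for a further 48 h. MTS was then added for 3 h at 37 °C and absorbance read at 490 nm. EC₅₀ came from nonlinear dose–response fits.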

Row | SMILES | EC50
17 | CN1CCN(CCNc2cc(/C=C/c3ccc(F)cc3)nc3ccc(Cl)cc23)CC1 | 3.2 µM

test system: Plasmodium falciparum; experiment: Antiplasmodial activity against synchronized chloroquine-resistant Plasmodium falciparum Dd2 reduction in microbial growth at 50 nM treated with compound at 42 hrs post infection measured after 12 hrs by Giemsa staining-based microscopic analysis; type: functional, organism-based; conditions: not given; procedure, shortened: as §1

Row | SMILES | Activity
18 | C[C@H]1[C@@H](O)O[C@@H]2O[C@@]3(C)CC[C@H]4[C@H](C)CC[C@@H]1[C@@]24OO3 [ARTENIMOL] | Active

test system: Plasmodium berghei; experiment: Antiplasmodial activity against Plasmodium berghei ANKA expressing luciferase infected in Swiss Webster mouse at 25 mg/kg, po for 5 days using monophosphate salt form of compound by luminescence based assay; type: functional, organism-based; conditions: time 5.0 day
Procedure, shortened: (§6)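 Female Swiss Webster mice got 10³ RBC infected with luciferase-expressing P. berghei ANKA. From 48 h post-infection, groups of five were gavaged once daily for 5 days in 2% methylcellulose/0.5% Tween 80, against a vehicle control. On day 7, mice received 150 mg/kg D-luciferin in PBS, and bioluminescence was imaged by IVIS as a measure of parasite load.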

Row | SMILES | Activity
19 | CN1CCN(CCNc2cc(/C=C/c3ccc(F)cc3)nc3ccc(Cl)cc23)CC1 | inactive

test system: Plasmodium falciparum; experiment: Parasiticidal activity against chloroquine-resistant Plasmodium falciparum Dd2 infected in RBC assessed as reduction in parasitemia at 5 times of EC50 incubated for 6 to 48 hrs followed by compound washout and then incubated for 96 hrs by Giemsa staining based microscopic analysis; type: functional, organism-based; conditions: time hrs 6-48; procedure, shortened: as §5

Row | SMILES | Activity
20 | CN1CCN(CCNc2cc(/C=C/c3ccc(F)cc3)nc3ccc(Cl)cc23)CC1 | Active

test system: Plasmodium falciparum; experiment: Antiplasmodial activity against chloroquine-resistant Plasmodium falciparum Dd2 infected in human erythrocytes assessed as reduction in microbial growth after 72 hrs by SYBR green I staining based fluorescence assay; type: functional, organism-based; conditions: Dd2, Erythrocyte; procedure, shortened: as §4

Row | SMILES | EC50
21 | CN1CCN(CCNc2cc(/C=C/c3ccc(F)cc3)nc3ccc(Cl)cc23)CC1 | 15.3 nM

test system: Hemozoin; experiment: Inhibition of beta-hematin formation after 16 hrs by inverted microscopic analysis; conditions: dose microM 12.5-200, time 16.0 hrs
Procedure, shortened: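 Hemin (2 mM stock in 0.1 M NaOH; 100 μM final), propionate buffer pH 5.2 and sonicated phosphatidylcholine were incubated with a compound concentration series for 16 h at 37 °C with gentle shaking. Crystals were imaged by inverted microscope before quenching with 7.5% SDS in bicarbonate, pH 9.1. Free hemin was measured at 405 nm against a 0–16 μM calibration. Three independent experiments.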

Row | SMILES | inhibition
22 | CN1CCN(CCNc2cc(/C=C/c3ccc(F)cc3)nc3ccc(Cl)cc23)CC1 | Dose-dependent effect

test system: not listed separately; experiment: Half life in mouse liver microsomes at 1 uM after 60 mins in presence of NADPH by LC-MS analysis; type: ADME, Microsome; conditions: 1 h; procedure, shortened: as §3

Row | SMILES | t1/2
23 | CN1CCN(CCNc2cc(/C=C/c3ccc(F)cc3)nc3ccc(Cl)cc23)CC1 | 60.3 min

test system: Plasmodium berghei; experiment: Antiplasmodial activity against Plasmodium berghei ANKA expressing luciferase infected in Swiss Webster mouse at 100 mg/kg, po for 5 days using monophosphate salt form of compound by luminescence based assay; type: functional, organism-based; conditions: time 5.0 day; procedure, shortened: as §6

Row | SMILES | Activity
24 | CN1CCN(CCNc2cc(/C=C/c3ccc(F)cc3)nc3ccc(Cl)cc23)CC1 | Active

test system: not listed separately; experiment: Selectivity index, ratio of EC50 for cytotoxicity against human HepG2 cells to antiplasmodial activity against chloroquine-resistant Plasmodium falciparum Dd2; type: toxicity, cell-based; conditions: read-out: Ratio EC50

Row | SMILES | selectivity ratio
25 | CN1CCN(CCNc2cc(/C=C/c3ccc(F)cc3)nc3ccc(Cl)cc23)CC1 | 209
